In publication PMC9275543 (Chromatographia, 2022):
pKd: −log10 of the molar value. Like-named read-outs stand apart in the source and are kept apart here.

Assays:
ACE2 [1] = target: T1, ACE2 (Homo sapiens, UniProt Q9BYF1); details: cell chromatography; cited from earlier work
ACE2 [2] = target: T1, ACE2; details: surface plasmon resonance; cited from earlier work
[3] = target: angiotensin-converting enzyme 2 (ACE2) (Homo sapiens, UniProt Q9BYF1); assay: Frontal analysis on the ACE2 affinity capillary column; assay type: binding; details: 5 μM; 25 μm i.d., 40 mm; 30 nL/min; 25 °C
[4] = Breakthrough on neutravidin control column; assay type: binding; details: 5 μM; 25 μm i.d.; 30 nL/min; 25 °C; no ACE2 or Main pro
Procedure, shortened: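 Frontal analysis: free test compound or its PEG-dispersed oxidized multiwall carbon nanotube nanovector, each at 5 μM in 50 mM PBS pH 7.4, flushed successively through a neutravidin poly(GMA-co-EDMA) monolith capillary (40 mm, 25 μm i.d.) with no grafted receptor. Run at 30 nL min−1 and 25 °C with UV detection at 238 nm. Saturation plateau time tp is normalized to DMSO-derived dead time t0.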

[5] = target: SARS-CoV-2-Main protease (Main pro) (Severe acute respiratory syndrome coronavirus 2, UniProt P0DTD1); assay: Normalized breakthrough curves on the Main pro affinity capillary column; assay type: binding
Procedure, shortened: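 Recombinant biotinylated Main pro was loaded at 10 μM and 30 nL/min onto a neutravidin poly(GMA-co-EDMA) monolith capillary, immobilising about 1.60 pmol (n = 6). Free test compound and its PEG-dispersed oxidised MWCNT nanovector (5 μM) were flushed in 50 mM PBS pH 7.4. Reference columns were neutravidin-only and ACE2. UV was read at 238 nm. Breakthrough was normalised as outlet/inlet absorbance versus tp/t0, with t0 from DMSO.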

ACE2 [6] = target: T1, ACE2; assay: Competition experiment with SARS-CoV-2 RBD on the ACE2 affinity column; assay type: binding; details: from competition with SARS-CoV-2 RBD

T1 sequence (Q9BYF1 18-805): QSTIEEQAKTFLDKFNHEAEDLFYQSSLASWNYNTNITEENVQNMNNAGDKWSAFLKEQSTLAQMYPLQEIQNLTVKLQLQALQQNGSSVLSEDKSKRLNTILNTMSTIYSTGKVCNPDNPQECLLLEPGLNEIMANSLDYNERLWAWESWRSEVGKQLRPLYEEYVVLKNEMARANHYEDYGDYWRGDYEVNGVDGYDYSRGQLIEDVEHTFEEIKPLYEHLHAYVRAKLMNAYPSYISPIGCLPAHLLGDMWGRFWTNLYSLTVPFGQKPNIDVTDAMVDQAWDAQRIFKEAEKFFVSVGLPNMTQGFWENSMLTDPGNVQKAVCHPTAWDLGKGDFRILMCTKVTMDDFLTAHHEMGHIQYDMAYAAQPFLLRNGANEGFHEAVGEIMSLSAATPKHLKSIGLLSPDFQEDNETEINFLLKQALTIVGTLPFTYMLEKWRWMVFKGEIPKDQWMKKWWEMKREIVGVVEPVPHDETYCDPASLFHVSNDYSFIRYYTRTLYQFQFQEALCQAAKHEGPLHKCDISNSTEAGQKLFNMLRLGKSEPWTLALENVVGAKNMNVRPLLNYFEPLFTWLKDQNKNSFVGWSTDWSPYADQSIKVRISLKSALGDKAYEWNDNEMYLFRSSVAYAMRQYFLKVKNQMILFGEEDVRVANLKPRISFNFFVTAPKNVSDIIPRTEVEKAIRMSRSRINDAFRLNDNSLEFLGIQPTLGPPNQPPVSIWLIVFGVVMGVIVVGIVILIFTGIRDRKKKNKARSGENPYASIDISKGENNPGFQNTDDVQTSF
angiotensin-converting enzyme 2 (ACE2), sequence (Q9BYF1 18-805): as above

Row | Compound | pKd (ACE2 [1]) | pKd (ACE2 [2]) | normalized breakthrough time on the ACE2 column [3] | normalized breakthrough time t/t0 on neutravidin control column [4] | pKd [5] | normalized breakthrough time on the Main pro column ([5]; 5 μM, 25 μm i.d., 40 mm, 30 nL/min, 25 °C) | binding site on ACE2 (ACE2 [6])
1 | CCN(CC)CCCC(C)Nc1ccnc2cc(Cl)ccc12 (stereo not shown) [Chloroquine, chloroquine] | 5.89 | – | – | – | – | – | –
2 | C[C@@H]1C[C@H]2[C@@H]3CCC4=CC(=O)C=C[C@]4(C)[C@@]3(F)[C@@H](O)C[C@]2(C)[C@@]1(O)C(=O)CO [Dexamethasone] | – | 5.05 | above 1 | ~1 | < 5.30 | above 1 | bound on the orthosteric site of ACE2 with specific interaction
